pEC50, pIC50: −log10 of the molar value. Where only a bound is given, the exact number is not on record here.

One experiment concerns Trypanosoma brucei. Briefly: Evaluated in vitro for antitrypanosomal activity against Trypanosoma brucei. In kind it is functional. The note with it: read-out: ED50 (the source's name). The method in brief: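 T. brucei bloodstream forms were grown in HMI-9 medium. 10,000 haemoflagellates per well were exposed to different drug concentrations for 4 days; ED50 was reported.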

Experiment [1] is described as follows: Tested for cytotoxicity towards mouse peritoneal macrophages (MPM). The class given is functional. Put shortly: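 Peritoneal macrophages were harvested 48 h after potato-starch stimulation and seeded at 30,000 per well. After 24 h they were washed and given two-fold drug dilutions (32 down to 1.6) in RPMI + 5% FCS, with final DMSO below 0.5%. Cultures ran 7 days at 37 °C in 5% CO2 alongside untreated controls.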

Another experiment has as its system Trypanosoma cruzi. Briefly: Evaluated in vitro for antitrypanosomal activity against Trypanosoma cruzi. In kind it is functional. The conditions noted are these: read-out: ED50 (the source's name). Put shortly: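 Mouse peritoneal macrophages were seeded at 30,000 per well. After 24 h, about 100,000 T. cruzi trypomastigotes were added per well with 2-fold drug dilutions, then held 4 days at 37 °C in 5% CO2. After methanol fixation and Giemsa staining, % reduction of total parasite load (free trypomastigotes plus intracellular amastigotes) versus untreated cultures was scored microscopically; ED50 was extrapolated.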

The subject of a further experiment is Leishmania infantum. The experiment in a line: Evaluated in vitro for antitrypanosomal activity against Leishmania infantum. In kind it is functional. The note with it: read-out: ED50 (the source's name). Put shortly:
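Primary mouse peritoneal macrophages, 30,000 per well on culture slides. After 24 h, L. infantum amastigotes from the spleen of an infected donor animal were added at a 10/1 infection ratio with two-fold drug dilutions. Incubation was 7 days at 37 °C in 5% CO2. Wright-stained slides were scored microscopically for % reduction of parasite load or infected macrophages, and ED50 was extrapolated.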

The subject of another experiment is MRC5. The experiment in a line: Tested for cytotoxicity towards human MRC-5 cells. The class given is functional. Put shortly:
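MRC-5 cells were seeded at 5000 per well and washed after 24 h. Two-fold drug dilutions (32 down to 1.6) were added in RPMI + 5% FCS, with final DMSO below 0.5%. After 7 days at 37 °C in 5% CO2, MTT absorbance at 540 nm was read as % reduction versus untreated controls to give CC50.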

Another experiment concerns the target Trypanothione reductase (Trypanosoma cruzi, UniProt P28593). Briefly: Compound was tested for inhibition of trypanothione reductase from Trypanosoma cruzi. Put shortly: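 T. cruzi trypanothione reductase assay, with trypanothione disulfide as substrate and 0.02 U TR per assay; IC50 determined over increasing compound concentrations.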

Chain of Trypanothione reductase (P28593 whole entry): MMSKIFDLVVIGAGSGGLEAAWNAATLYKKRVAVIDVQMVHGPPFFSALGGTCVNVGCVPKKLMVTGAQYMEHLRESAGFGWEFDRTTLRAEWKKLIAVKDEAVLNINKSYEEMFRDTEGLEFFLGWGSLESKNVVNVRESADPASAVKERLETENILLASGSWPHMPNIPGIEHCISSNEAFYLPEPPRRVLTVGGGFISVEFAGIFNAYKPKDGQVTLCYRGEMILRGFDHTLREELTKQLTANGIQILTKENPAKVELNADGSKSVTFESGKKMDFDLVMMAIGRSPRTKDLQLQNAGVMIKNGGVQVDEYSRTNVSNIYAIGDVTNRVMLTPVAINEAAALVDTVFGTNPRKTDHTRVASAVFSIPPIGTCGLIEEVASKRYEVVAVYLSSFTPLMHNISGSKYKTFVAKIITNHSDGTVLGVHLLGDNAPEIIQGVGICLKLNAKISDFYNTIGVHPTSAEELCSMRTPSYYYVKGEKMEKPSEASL

With `O=C(NNC(=O)c1ccc([N+](=O)[O-])o1)c1ccc2ccccc2c1`, the pEC50 is 6.89 in the experiment with Trypanosoma brucei, 5.40 in the experiment with Trypanosoma cruzi and 5.10 with Leishmania infantum. Besides, the half-maximal cytotoxic concentration (CC50) (in general, the concentration that lowers cell viability or growth by half) in experiment [1] is 32 µM; with MRC5, 2 µM.

For `O=C(NNC(=O)c1ccc([N+](=O)[O-])o1)c1ccc([N+](=O)[O-])o1`, the pIC50 (in general, the negative decadic logarithm of the IC50, by convention in mol/L) at Trypanothione reductase was less than 4.30. Also, the pEC50 is 5.52 with Trypanosoma brucei, 5.52 with Trypanosoma cruzi and 5.10 with Leishmania infantum. Moreover, the figures for the CC50 (in experiment [1]; with MRC5) were 32 µM and 4 µM, respectively.

Regarding `CC(C)(C)OC(=O)NNC(=O)c1ccc([N+](=O)[O-])o1`, on Trypanothione reductase, the pIC50 was less than 4.30. Besides, the pEC50 in the experiment with Trypanosoma brucei was 5.70; in the experiment with Trypanosoma cruzi it was 6.00; with Leishmania infantum it was less than 4.49. For the same molecule, the CC50 in experiment [1] came out at 32 µM; in the experiment on MRC5, 12 µM.

For the molecule `O=C(NNS(=O)(=O)c1ccccc1)c1ccc([N+](=O)[O-])o1`, the pEC50 was 5.70 in the experiment with Trypanosoma brucei, 4.80 in the experiment with Trypanosoma cruzi and less than 4.49 with Leishmania infantum. For the same molecule, the values for the half-maximal cytotoxic concentration (CC50) (in experiment [1]; in the experiment on MRC5) were 32 µM and 4 µM, respectively.

Molecule `O=C(Cc1ccc2ccccc2c1)NNC(=O)c1ccc([N+](=O)[O-])o1` had a pIC50 against Trypanothione reductase of less than 4.60. For the same molecule, the pEC50 in the experiment with Trypanosoma brucei was 6.23; with Trypanosoma cruzi, 6.40; with Leishmania infantum, 5.10. Further, the figures for the CC50 (in experiment [1]; in the experiment on MRC5) were 32 µM and 4 µM, respectively.

`O=C(NNS(=O)(=O)c1cccc2ccccc12)c1ccc([N+](=O)[O-])o1`: the pEC50 in the experiment with Trypanosoma brucei was 6.00; in the experiment with Trypanosoma cruzi, 6.10; with Leishmania infantum, 5.10. Moreover, the figures for the cytotoxic concentration (CC50) (in experiment [1]; in the experiment on MRC5) were 32 µM and 0.75 µM, respectively.

At Trypanothione reductase, `NNC(=O)c1ccc([N+](=O)[O-])o1` showed a pIC50 of less than 4.30. Besides, the pEC50 in the experiment on Trypanosoma brucei is 5.30; in the experiment on Trypanosoma cruzi, 6.30; in the experiment with Leishmania infantum, less than 4.49. Moreover, the 50% cytotoxic concentration (CC50) in experiment [1] worked out at 32 µM; in the experiment on MRC5, 9 µM.

For the molecule `COC(=O)c1ccc([N+](=O)[O-])o1`, the pEC50 with Trypanosoma brucei, with Trypanosoma cruzi and with Leishmania infantum was less than 4.49 throughout. Besides, the half-maximal cytotoxic concentration (CC50) was 32 µM in experiment [1] and greater than 32 µM with MRC5.

For `CC(C)(C)OC(=O)N[C@@H](C(=O)NNC(=O)c1ccc([N+](=O)[O-])o1)c1ccccc1`, the pEC50 was 6.60 with Trypanosoma brucei, 5.40 in the experiment on Trypanosoma cruzi and 5.10 in the experiment on Leishmania infantum. Moreover, the CC50 was determined as 32 µM in experiment [1] and 6 µM in the experiment with MRC5.

With `O=C(NNS(=O)(=O)c1ccc2ccccc2c1)c1ccc([N+](=O)[O-])o1`, the pEC50 with Trypanosoma brucei is 4.55; with Trypanosoma cruzi, less than 4.49; in the experiment on Leishmania infantum it was less than 4.49. Further, the CC50 in experiment [1] amounted to 32 µM; in the experiment with MRC5 it was 18 µM.

Regarding `O=C(NNC(=O)c1cccc2ccccc12)c1ccc([N+](=O)[O-])o1`, the pEC50 is 6.40 with Trypanosoma brucei, 5.52 with Trypanosoma cruzi and 5.10 in the experiment on Leishmania infantum. For the same molecule, the CC50 in experiment [1] turned out to be 32 µM; with MRC5, 1 µM.

Consider `CC(C)(C)OC(=O)Nc1ccc2cc(C(=O)NNC(=O)c3ccc([N+](=O)[O-])o3)ccc2c1`, for which the pEC50 in the experiment with Trypanosoma brucei is 6.30; with Trypanosoma cruzi, 6.00; in the experiment with Leishmania infantum it was 5.10. The CC50 in experiment [1] turned out to be 32 µM; in the experiment on MRC5, 2 µM.

Consider `O=C(Cc1ccccc1)NNC(=O)c1ccc([N+](=O)[O-])o1`, for which the figures for the pEC50 in the experiment with Trypanosoma brucei, with Trypanosoma cruzi and with Leishmania infantum were 6.52, 6.00 and 5.10, respectively. Further, the figures for the CC50 (in experiment [1]; with MRC5) were 32 µM and 2 µM, respectively.

In the case of `O=C(NNC(=O)c1ccc([N+](=O)[O-])o1)c1ccccc1`, the pEC50 with Trypanosoma brucei was 4.49; in the experiment with Trypanosoma cruzi it was 4.80; in the experiment with Leishmania infantum it was less than 4.49. Besides, the CC50 in experiment [1] was 32 µM; with MRC5, 17 µM.

Regarding `N[C@@H](C(=O)NNC(=O)c1ccc([N+](=O)[O-])o1)c1ccccc1`, the pEC50 with Trypanosoma brucei was 5.70; in the experiment on Trypanosoma cruzi it was 5.70; with Leishmania infantum it was less than 4.49. For the same molecule, the CC50 was 32 µM in experiment [1] and 14 µM in the experiment with MRC5.

As to `Nc1ccc2cc(C(=O)NNC(=O)c3ccc([N+](=O)[O-])o3)ccc2c1`, the pEC50 in the experiment with Trypanosoma brucei is 6.19; with Trypanosoma cruzi, 5.40; in the experiment with Leishmania infantum, 5.10. The CC50 in experiment [1] was found to be 32 µM; in the experiment with MRC5 it was 0.77 µM.

As for `O=C(O)c1ccc([N+](=O)[O-])o1` [5-NITRO-2-FUROIC ACID], the pEC50 in the experiment on Trypanosoma brucei is 5.30; in the experiment on Trypanosoma cruzi, less than 4.49; in the experiment with Leishmania infantum, less than 4.49. For the same molecule, the 50% cytotoxic concentration (CC50) in experiment [1] is 32 µM; with MRC5, greater than 32 µM.

As to `O=C(Cn1ccnc1[N+](=O)[O-])NCc1ccccc1` [BENZNIDAZOLE], in the experiment on Trypanosoma cruzi, the pEC50 was 5.50. In addition, the cytotoxic concentration (CC50) in the experiment on MRC5 was greater than 50 µM.

Take `Nc1nc(N)nc(Nc2ccc([As]3SCC(CO)S3)cc2)n1` (centres undefined) [MELARSOPROL]: in the experiment with Trypanosoma brucei, the pEC50 was 6.70.

With `CC1CS(=O)(=O)CCN1/N=C/c1ccc([N+](=O)[O-])o1` (centres undefined) [NIFURTIMOX], the pEC50 in the experiment with Trypanosoma cruzi is 6.40. The CC50 with MRC5 is greater than 50 µM.

The values above are taken from ChEMBL document CHEMBL1136044, “Antitrypanosomal activities and cytotoxicity of 5-nitro-2-furancarbohydrazides” (Bioorg Med Chem Lett, 2002).
